For assay [1], the target named is T1, S-adenosylmethionine decarboxylase proenzyme (Homo sapiens, UniProt P17707).
T1 sequence (P17707 whole entry): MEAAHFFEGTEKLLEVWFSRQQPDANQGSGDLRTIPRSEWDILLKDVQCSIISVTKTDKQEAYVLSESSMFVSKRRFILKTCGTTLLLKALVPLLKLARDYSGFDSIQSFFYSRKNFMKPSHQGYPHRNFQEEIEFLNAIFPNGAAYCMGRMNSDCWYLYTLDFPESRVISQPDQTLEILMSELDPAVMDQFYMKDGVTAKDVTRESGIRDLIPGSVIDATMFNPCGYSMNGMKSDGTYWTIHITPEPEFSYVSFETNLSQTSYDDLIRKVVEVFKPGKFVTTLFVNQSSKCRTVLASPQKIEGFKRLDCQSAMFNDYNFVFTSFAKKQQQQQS
Kind of assay: Inhibition of recombinant human N-terminal His6-tagged AdoMetDC expressed in Escherichia coli BL21/DE3 cells at pH 7.2 by RapidFire-MS-based enzyme activity assay.

The subject of assay [2] is Trypanosoma brucei brucei. Kind of assay: Antitrypanosomal activity against blood stream form Trypanosoma brucei brucei Lister 427 at 25 uM after 48 hrs by CellTiter-Glo assay. Type of assay: functional. The method, boiled down: (§1)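 Bloodstream-form parasites grown in HMI-19 with fetal bovine serum, exposed 48 h to a 3-fold serial dilution (0.0038–25 μM or 0.015–100 μM final; 0.1% DMSO vehicle). Cell density read by ATP bioluminescence (CellTiter-Glo). Triplicate; EC50 from normalized response vs log concentration fit, bottom fixed at 0, Hill slope fixed at –8 when curve steepness gave ambiguous fit. Percent inhibition given at top concentration when <50%.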

A short description of assay [3]: Inhibition of recombinant Trypanosoma brucei N-terminal His6-tagged AdoMetDC/prozyme hetrodimer expressed in Escherichia coli BL21/DE3 cells at pH 7.2 by RapidFire-MS-based enzyme activity assay.
For assay [4], the system named is Trypanosoma brucei. Kind of assay: Inhibition of recombinant Trypanosoma brucei N-terminal His6-tagged AdoMetDC/prozyme hetrodimer expressed in Escherichia coli BL21/DE3 cells at 180 uM at pH 7.2 by RapidFire-MS-based enzyme activity assay. A digest of the protocol:
(§2)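 Steady-state decarboxylation of S-adenosyl-L-methionine by purified TbAdoMetDC/prozyme at pH 7.2; decarboxylated AdoMet product read by RapidFire–MS. Inhibitor added from DMSO to 2% final DMSO. Percent inhibition reported at the top tested concentration when mean inhibition stayed below 50%; triplicate.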

For assay [5], the system named is Trypanosoma brucei. In words: Inhibition of recombinant Trypanosoma brucei N-terminal His6-tagged AdoMetDC/prozyme hetrodimer expressed in Escherichia coli BL21/DE3 cells at 21 uM at pH 7.2 by RapidFire-MS-based enzyme activity assay. The method, boiled down: as §2
The subject of assay [6] is Trypanosoma brucei brucei. In words: Antitrypanosomal activity against bloodstream form Trypanosoma brucei brucei Lister 427 after 48 hrs by CellTiter-Glo assay. Type of assay: functional. As to conditions: Lister 427, 48 h. A digest of the protocol:
as §1

In assay [7] the target is T2, S-adenosylmethionine decarboxylase proenzyme (Homo sapiens) (UniProt P17707).
T2 sequence (whole entry): T1 sequence (P17707 whole entry)
In words: Inhibition of recombinant human N-terminal His6-tagged AdoMetDC expressed in Escherichia coli BL21/DE3 cells at 180 uM at pH 7.2 by RapidFire-MS-based enzyme activity assay.

Assay [8] is described as follows: Selectivity ratio of IC50 for recombinant human N-terminal His6-tagged AdoMetDC expressed in Escherichia coli BL21/DE3 cells to IC50 for recombinant Trypanosoma brucei N-terminal His6-tagged AdoMetDC/prozyme hetrodimer expressed in Escherichia coli BL21/DE3 cells. The method, boiled down: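 Both enzymes assayed at pH 7.2 by RapidFire–MS, monitoring decarboxylated AdoMet. Inhibitor run as a 3-fold dilution series from 0.01 to 180 μM final, with 2% DMSO final. Data normalized to 0.5 μM Genz-644131 as full inhibition. IC50 fitted with bottom fixed at 0 and Hill slope fixed at −1, triplicate. Ratio is human IC50 over parasite IC50.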

The target in assay [9] is T3, S-adenosylmethionine decarboxylase proenzyme (Trypanosoma brucei brucei) (UniProt P50244).
T3 sequence (whole entry): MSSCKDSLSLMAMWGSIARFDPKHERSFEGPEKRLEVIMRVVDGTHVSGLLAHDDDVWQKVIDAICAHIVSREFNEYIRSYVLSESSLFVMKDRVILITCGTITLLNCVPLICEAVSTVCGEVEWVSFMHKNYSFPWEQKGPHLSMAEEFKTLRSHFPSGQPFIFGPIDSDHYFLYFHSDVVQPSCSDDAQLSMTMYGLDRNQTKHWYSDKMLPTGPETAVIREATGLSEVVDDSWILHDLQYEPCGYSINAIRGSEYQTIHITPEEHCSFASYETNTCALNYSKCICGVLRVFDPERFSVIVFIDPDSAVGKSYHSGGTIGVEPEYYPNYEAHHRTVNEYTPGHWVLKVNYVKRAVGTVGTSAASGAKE
Kind of assay: Inhibition of AdoMetDC in bloodstream form Trypanosoma brucei brucei Lister 427 assessed as increase in prozyme level at 1.5 times EC50 after 24 hrs by Western blot method.

Assay [10] deals with T2, S-adenosylmethionine decarboxylase proenzyme (Homo sapiens). In words: Inhibition of recombinant human N-terminal His6-tagged AdoMetDC expressed in Escherichia coli BL21/DE3 cells at 63 uM at pH 7.2 by RapidFire-MS-based enzyme activity assay.
Assay [11] relates to Trypanosoma brucei. Kind of assay: Inhibition of recombinant Trypanosoma brucei N-terminal His6-tagged AdoMetDC/prozyme hetrodimer expressed in Escherichia coli BL21/DE3 cells at 63 uM at pH 7.2 by RapidFire-MS-based enzyme activity assay. A digest of the protocol:
as §2

Assay [12] in a line: Inhibition of recombinant Trypanosoma brucei N-terminal His6-tagged AdoMetDC/prozyme hetrodimer expressed in Escherichia coli BL21/DE3 cells at pH 6.8 by RapidFire-MS-based enzyme activity assay.

Active and inactive are the calls of the source. No cut-off for these calls is given here. Bounds are passed on as bounds.

The source of these data is ChEMBL document CHEMBL4033778, “Species-Selective Pyrimidineamine Inhibitors of Trypanosoma brucei S-Adenosylmethionine Decarboxylase” (J Med Chem, 2018).

On to `Cc1cc(Nc2cc(Cl)ccc2C)nc(N)n1`, for which the IC50 in assay [1] and in [3] was above 180 µM each time. In addition, the Activity in assay [2] was 28%.
Turning to `Cc1cc(Nc2cc(Cl)ccc2Cl)nc(N)n1`, the IC50 is above 180 µM in assay [1] and 115 µM in [3]. The same compound registered an Activity in [2] of 23%.
On to `Cc1cc(Nc2ccc(F)c(F)c2)nc(N)n1`, for which the IC50 in [1] was above 180 µM. In addition, in the assay with Trypanosoma brucei [4], the inhibition was found to be 33%. In assay [2], this compound returned an Activity of 25%.
Consider `Cc1cc(Nc2ccc(Cl)cc2)nc(N)n1`, for which the IC50 in assay [1] and in assay [3] was above 180 µM throughout. This compound gave an Activity in [2] of 28%.
Consider `Cc1cc(Nc2cc(Cl)c(Oc3ccccc3)c(Cl)c2)nc(N)n1`, for which, in assay [1], the IC50 was above 180 µM. The inhibition in the assay on Trypanosoma brucei [4] was found to be 38%.
Consider `CC(=O)c1ccc(-c2cc(Cl)cc(Nc3cc(C)nc(N)n3)c2)cc1`, for which the IC50 in assay [1] is above 21 µM. Further, in the assay with Trypanosoma brucei [5], the inhibition is 28%.
Regarding `Cc1cc(Nc2cc(C(F)(F)F)ccc2Cl)nc(N)n1`, the IC50 in assay [1] was above 180 µM; in assay [3], 199 µM. This compound gave an Activity in assay [2] of 28%.
Turning to `Cc1cc(Nc2cc(Cl)cc(-c3ccc(F)c(Cl)c3)c2)nc(N)n1`, the figures for the IC50 in assay [1], in assay [6] and in [3] were above 180 µM, 3.2 µM and 157 µM, respectively.
As to `Nc1cnccc1Nc1cc(Cl)cc(Cl)c1`, in [1], the IC50 is above 180 µM. For the same compound, the inhibition in the assay with Trypanosoma brucei [4] was 21%.
For `Cc1cc(Nc2cc(Cl)cc(-c3cncs3)c2)nc(N)n1`, the half-maximal inhibitory concentration (IC50) in [1] was above 21 µM. For the same compound, the inhibition in the assay on Trypanosoma brucei [5] amounted to 42%.
On the same counts, the results for `Nc1nc(Nc2cc(Cl)cc(Cl)c2)cc(-c2ccccc2)n1` are above 21 µM and 24%.
As for `Cc1cc(Nc2cc(Br)cc(Br)c2)nc(N)n1`, the inhibition in assay [7] was 31%. Besides, the Ratio IC50 in assay [8] is above 100. Further, the IC50 in assay [3] turned out to be 1.9 µM.
Regarding `Cc1cc(Nc2cc(Cl)cc(-c3ccoc3)c2)nc(N)n1`, in assay [7], the inhibition was determined as 30%. Further, the IC50 stood at 7.1 µM in assay [6] and 7.4 µM in assay [3].
Regarding `Cc1cc(N)cc(Nc2cc(Cl)cc(Cl)c2)n1`, in [1], the IC50 is above 180 µM. The inhibition with Trypanosoma brucei [4] turned out to be 24%.
In the same order, the values of `Cc1nc(N)cc(Nc2cc(Cl)cc(Br)c2)n1` are above 180 µM and 24%.
Regarding `Cc1cc(Nc2cccc(Cl)c2C)nc(N)n1`, the IC50 in assay [1] and in [3] was above 180 µM each time. The Activity in assay [2] amounted to 29%.
Consider `Nc1nc(Cl)cc(Nc2cc(Cl)cc(Cl)c2)n1`, for which the IC50 in assay [1] and in assay [3] was above 180 µM each time. The inhibition result in [9] is “inactive”.
Consider `Cc1cc(Nc2ccc(Br)cc2F)nc(N)n1`, for which the IC50 in [1] and in [3] was above 180 µM in each case. Moreover, the Activity in [2] was 25%.
As to `Cc1cc(Nc2cc(Br)cc(OCC(F)(F)F)c2)nc(N)n1`, the IC50 was found to be 44 µM in assay [1] and 1.6 µM in [3]. In addition, the Ratio IC50 in assay [8] came to 27.
As for `Cc1cc(Nc2cccc(Cl)c2Cl)nc(N)n1`, the IC50 is above 180 µM in assay [1] and 137 µM in [3]. This compound also displayed an Activity in [2] of 27%.
For `Cc1cc(Nc2cc(Cl)cc(-c3ccccc3)c2)nc(N)n1`, the inhibition in assay [10] was determined as 30%. Also, the IC50 in [3] came to 3.3 µM.
On to `Cc1cc(Nc2cc(Cl)c(F)c(Cl)c2)nc(N)n1`, for which, in [8], the Ratio IC50 is above 100. Further, the IC50 in assay [3] was 1.5 µM.
On to `Cc1cc(Nc2cc(Cl)cc(Cl)c2)ncn1`, for which the IC50 in assay [1] and in [3] was above 180 µM throughout. For the same compound, the inhibition result in assay [9] was “inactive”.
Consider `Cc1cc(Nc2cc(Cl)cc(-c3cc4ccccc4o3)c2)nc(N)n1`, for which, in [1], the IC50 was above 63 µM. For the same compound, the inhibition in the assay with Trypanosoma brucei [11] was 23%.
In the case of `Cc1cc(Nc2cccc(Br)c2)nc(N)n1`, in assay [1], the IC50 is above 180 µM. Further, the inhibition in the assay with Trypanosoma brucei [4] is 41%.
For the compound `Nc1cc(Nc2cc(Cl)cc(Cl)c2)nc(N)n1`, the figures for the IC50 in assay [1], in assay [12] and in assay [3] were above 180 µM, 5.8 µM and 48 µM, respectively.
As to `Cc1cc(Nc2cc(Cl)c(O)c(Cl)c2)nc(N)n1`, the IC50 in assay [1] was above 180 µM. Moreover, in the assay on Trypanosoma brucei [4], the inhibition stood at 33%.
In the case of `Cc1cc(NCCc2cc(Cl)cc(Cl)c2)nc(N)n1`, the inhibition in assay [7] worked out at 29%. In [3], the IC50 was 28 µM.
In the same order, the values of `Cc1cc(Nc2cc(Cl)cc(Br)c2)nc(N)n1` are 33% and 2.2 µM.
Turning to `Cc1cc(Nc2ccc(Cl)cc2Cl)nc(N)n1`, the IC50 in [1] and in assay [3] was above 180 µM each time. This compound also displayed an Activity in assay [2] of 28%.
In the case of `COC(=O)c1cc(Nc2cc(C)nc(N)n2)cc(C(=O)OC)c1`, in assay [1], the 50% inhibitory concentration (IC50) was above 180 µM. The inhibition in the assay on Trypanosoma brucei [4] is 40%.
Take `Nc1nccc(Nc2cc(Cl)cc(Cl)c2)n1`: the IC50 in assay [1] is above 180 µM; in assay [3], 13 µM. Also, the inhibition result in [9] is “Active”.
`Cc1cc(Nc2cccc(Cl)c2)nc(N)n1`: the IC50 in assay [1] was above 180 µM. The inhibition in the assay on Trypanosoma brucei [4] turned out to be 35%.
On the same counts, the results for `Cc1cc(Nc2cc(Cl)cc(-c3ccc(N(C)C)cc3)c2)nc(N)n1` are above 180 µM and 34%.
Consider `CSc1cccc(Nc2cc(C)nc(N)n2)c1`, for which the inhibition in assay [7] is 23%. In addition, the IC50 in assay [3] was determined as 149 µM.
Turning to `C=CCOc1cc(Br)cc(Nc2cc(C)nc(N)n2)c1`, the inhibition in assay [7] was 28%. The IC50 is 4.4 µM in assay [6] and 4.5 µM in [3].
As for `Cc1cc(Nc2cc(Br)c(F)c(Br)c2)nc(N)n1`, in assay [7], the inhibition turned out to be 43%. Also, the IC50 in assay [3] was found to be 1.6 µM.
With `CCc1cc(Nc2cc(Cl)cc(Cl)c2)nc(N)n1`, the inhibition in assay [7] was 36%. In [3], the IC50 is 3 µM.
For `Cc1cc(Nc2cccc(S(F)(F)(F)(F)F)c2)nc(N)n1`, the IC50 in assay [1] was above 180 µM. For the same compound, the inhibition in the assay on Trypanosoma brucei [4] is 23%.
